Data taken from ChEMBL document CHEMBL3751796, “Structure-Based Discovery of Novel Cyclophilin A Inhibitors for the Treatment of Hepatitis C Virus Infections” (J Med Chem, 2015).
Active and inactive are the calls of the source. The calls are words filed in the database; no cut-off is given here.

Key:
Hepatitis C virus [1] = assay: Antiviral activity against HCV genotype 2a JFH1 infected in human Huh7.5 cells expressing GFP-fused NS5A measured 72 hrs post infection by hoechst 33342 staining based confocal microscopy; format: functional, organism-based, Hepacivirus hominis; settings: JFH-1, Huh-7, 72 h
[2] = Cytotoxicity against HCV infected human Huh7.5 cells assessed as cell death by MTT assay in presence of telaprevir; format: cell-based; settings: huh-7
Hepatitis C virus [3] = assay: Antiviral activity against HCV genotype 1b Con1 infected in human Huh7.5 cells expressing GFP-fused NS5A measured 72 hrs post infection by hoechst 33342 staining based confocal microscopy; format: functional, organism-based, Hepacivirus hominis; settings: isolate Con1, Huh-7, 72 h
Outline: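 Huh7 replicon cells expressing NS5A-GFP seeded at 2 × 10^3/well and left overnight, then given serially diluted compound. At 72 h, fixed in 2% PFA and nuclei stained with Hoechst 33342 (10 μg/mL). Automated confocal imaging: GFP-positive cells give activity, nuclei counts give cytotoxicity. EC50/CC50 from nonlinear regression.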

Hepatitis C virus [4] = assay: Antiviral activity against HCV genotype 1b Con1 infected in human Huh7.5 cells assessed as inhibition of NS5B expression in total cell lysate at 2 uM by Western blot analysis; format: functional, organism-based; settings: Hepacivirus hominis, isolate Con1, Huh-7
Outline: (§1)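 Con1b replicon cells treated with 2 μM. Total lysates, and a membrane fraction prepared by hypotonic buffer, dounce homogenization, 220g spin and then 68 000g for 1 h at 4 °C, analyzed by Western blot for NS5A and NS5B.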

Hepatitis C virus [5] = assay: Antiviral activity against HCV genotype 1b Con1 infected in human Huh7.5 cells assessed as inhibition of NS5A expression in membrane fractions at 2 uM by Western blot analysis; format: functional, organism-based; settings: Hepacivirus hominis, isolate Con1, Huh-7; outline: as §1
[6] = molecular target: T1, Peptidyl-prolyl cis-trans isomerase A (Homo sapiens, UniProt P62937); assay: Inhibition of human Cyclophilin A interaction with HCV genotype 1b Con1 NS5A in human Huh7.5 cells after 72 hrs by mammalian two-hybrid assay; format: cell-based; settings: Huh-7
Target sequence in this assay (P62937 whole entry, looked up): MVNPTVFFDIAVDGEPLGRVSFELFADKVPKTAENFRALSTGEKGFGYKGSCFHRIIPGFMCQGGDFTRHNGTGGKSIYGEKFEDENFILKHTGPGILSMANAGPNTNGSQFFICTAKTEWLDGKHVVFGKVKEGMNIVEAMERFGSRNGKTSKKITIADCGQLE

[7] = molecular target: T1, Peptidyl-prolyl cis-trans isomerase A; assay: Inhibition of Cyclophilin A peptidyl-prolyl cis-trans isomerase activity (unknown origin) using Succ-Ala-Leu-Pro-Phe-p-nitroaniline as substrate by enzyme kinetic analysis
Target sequence in this assay (P62937 whole entry): as the sequence (P62937 whole entry, looked up) above

[8] = molecular target: T1, Peptidyl-prolyl cis-trans isomerase A; assay: Inhibition of Cyclophilin A in human Huh7.5 cells infected with HCV assessed as reduction in viral RNA replication level at 0.5 to 4 uM by luciferase reporter gene assay; format: cell-based; settings: Huh-7
Outline: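 Huh7.5 cells infected with JFH1-Luc (Renilla luciferase reporter) virus at MOI 0.004 for 5 h at 37 °C, with or without test chemicals. Renilla luciferase activity was read from cell lysates on day 3 postinfection.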
Target sequence in this assay (P62937 whole entry, looked up): as above

[9] = molecular target: T1, Peptidyl-prolyl cis-trans isomerase A; assay: Inhibition of human Cyclophilin A interaction with HCV genotype 1b Con1 NS5B in human Huh7.5 cells at 2 uM by co-immunoprecipitation assay; format: cell-based; settings: Huh-7
Target sequence in this assay (P62937 whole entry, looked up): as above

Hepatitis C virus [10] = assay: Antiviral activity against HCV genotype 1b Con1 infected in human Huh7.5 cells assessed as reduction of IL-8 level at 2 uM incubated up to 96 hrs by ELISA; format: functional, organism-based; settings: Hepacivirus hominis, isolate Con1, Huh-7, TDE = time-dependent effect
Outline: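 Con1b replicon cells, 2 × 10^6/well, treated with 2 μM for up to 4 days at 37 °C. Pooled culture media assayed for IL-8 and IFN-α by ELISA.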

Mus musculus = species on record: Mus musculus; assay: Activation of calcium-dependent calcineurin phosphatase activity in ionomycin-stimulated BALB/c mouse splenocytes assessed as nuclear translocation of NFAT1 at 5 uM preincubated for 20 hrs followed by ionomycin stimulation measured after 4 hrs by DAPI staining based confocal microscopy
Outline: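 Splenocytes were pretreated 20 h, then stimulated with ionomycin 1 μg/mL for 4 h. Fixed in 3.7% formaldehyde, permeabilized with 0.5% Triton X-100, and incubated overnight at 4 °C with anti-NFAT1 (1:100, 3% BSA). Alexa 546 secondary 1:200 for 2 h, DAPI counterstain, then confocal imaging of NFAT1 localization.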

Hepatitis C virus [11] = assay: Antiviral activity against HCV genotype 1b Con1 infected in human Huh7.5 cells assessed as reduction of IL-8 mRNA expression at 2 uM incubated up to 96 hrs by qRT-PCR method; format: functional, organism-based; settings: Hepacivirus hominis, isolate Con1, Huh-7, TDE = time-dependent effect
Outline: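 mRNA measured by SYBR Green qRT-PCR using the 2^−ΔΔCT method, normalized to GAPDH and expressed as fold change vs controls.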

Hepatitis C virus [12] = assay: Antiviral activity against HCV genotype 1b Con1 infected in human Huh7 cells xenografted in immunodeficient NOD/SCID mouse assessed as inhibition of NS5B expression in liver at 50 mg/kg, ip up to 14 days by Western blot analysis; format: functional, organism-based; settings: Hepacivirus hominis, isolate Con1, Huh-7

EC50 (Hepatitis C virus [1]): 1120 nM | EC50 (Hepatitis C virus [3]): 730 nM | inhibition [6]: Active | IC50 [7]: 5.5 nM | inhibition [8]: Active | inhibition [9]: Active | Activity (Mus musculus): Active
Compound: COc1cc(C(C(=O)NC2CCCCC2)N(C(=O)Cc2c[nH]c3ccccc23)c2ccc(C(C)C)cc2)cc(OC)c1OC (stereo not drawn)
Activity [2]: Non-toxic | inhibition (Hepatitis C virus [4]): Active | inhibition (Hepatitis C virus [5]): Active | Activity (Hepatitis C virus [10]): tde | Activity (Hepatitis C virus [11]): tde | inhibition (Hepatitis C virus [12]): Active
